Assay results from the EternaBench riboswitch data.

Tested on: MS2 coat protein
Assay: apparent Kd, MS2 coat protein; higher = weaker binding; RNA-MaP array; FMN 200 µM where present
Summary of the method: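 Designs were transcribed by stalled E. coli RNA polymerase on Illumina sequencing-chip clusters. They were titrated with SNAP-549-labelled MS2 coat protein from 0.7 or 1.5 nM, doubling to 3 µM, in 100 mM Tris-HCl pH 7.5, 80 mM KCl, 4 mM MgCl2, BSA, DTT, yeast tRNA and Tween-20, without and then with constant ligand. The apparent Kd is the median of filtered per-cluster fits after normalisation of green signal to red-channel RNA signal and control-cluster median Fmax.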

[1] = designed as: ON switch for flavin mononucleotide, no ligand
[2] = ligand present: flavin mononucleotide, designed as: ON switch for flavin mononucleotide
[3] = designed as: OFF switch for flavin mononucleotide, no ligand
[4] = ligand present: flavin mononucleotide, designed as: OFF switch for flavin mononucleotide

Row | Sequence | apparent Kd [1] [nM] | apparent Kd [2] [nM] | apparent Kd [3] [nM] | apparent Kd [4] [nM]
1 | UGGUACUAGGGAGGAUAUGGGAAGAUACAUGAGGAUCACCCAUGUUUAAGAUUGCCGAGAGGCAACUAGAAGGCCCUAGUACCU | 1120 | 130 |  | 
2 | GGACGUCUCAUUAACAUGAGGAUCACCCAUGUCAAAAGACAUGAGGAUAUGGAUCCUAAUUGGAUCCAGAAGGCAUGGACGUCC | 939 | 59.2 |  | 
3 | GAAUAAUUGAUCCAUUUUUAAAACAUGAGGAUCACCCAUGUGCAGGAUAUCGAUAGUUUUAAAUUCGAGAAGGGCAAGAACUGU |  |  | 128 | 173
4 | AGCUGUGGCCGAGGAUAUCUAAAACCUCAAAACGAAAUAUAAUCGAACAUGAGGAUCACCCAUGUAGAGAAGGCGGUCUCAGCA |  |  | 270 | 514
5 | UCUUAACAUGAGGAUCACCCAUGUGAGGAUAUGAUGCAGCAGUGGUCUACGCUGUGCAUCAGAAGGUACAUGGG |  |  | 23 | 20.1
6 | GGAUCGAGUGUGAGGAUAUGCUGGUCGUAAGAUCAGCAGAAGGCACAUGAGGAUCACCCAUGUGAAAACGGUCC |  |  | 24.7 | 164
7 | GUUUUUCCUCAUGUACAUGAGGAACAUGAGGAUCACCCAUGUAGAAGGAAUUUUUUUAAGUUUAGUUAGGAUAUACAUAUAUUU |  |  | 72.9 | 64.5
8 | CUUUUGUGAGGAUAUUGGUAGUAAAUGAAUAAAAUUAUUACCGAGAAGGUACAUGAGGAUCACCCAUGUUCCUC |  |  | 19.4 | 27.9
9 | AAAGGACGAGGAUAUACAUGAGGAUCACCCAUGUAAAAAACAUAAUAAAAGAACUUAUGUAGAAGGCGUCCAAA |  |  | 58.6 | 336
10 | UAAUAAUUAUGAGGAUAUAUACAACAUGAGGAUCACCCAUGUACCCAUGUAGUAGAAGGCAUAUUUUUAGUUAAUAAUAUAACU | 82.2 | 33 |  | 
11 | CCUCUGUUAGGAUAUCAAACACUAUCUGCUCCAGAGUUAAGUGAGAAGGGACAUGAGGAUCACCCAUGUAAAAU |  |  | 26.9 | 33.7
12 | GGAUCGAAUGUGAGGAUAUGCUGGUCCUUGGAUCAGCAGAAGGCACAUGAGGAUCACCCAUGUCCUCUCGGUCC |  |  | 248 | 458
13 | AUUUUGUCAGGAUAUGACUAGUAGCACGAAAGUGCUACUACUUAGAAGGGACAUGAGGAUCACCCAUGUAUUCC |  |  | 15.2 | 16.1
14 | AUUAAUUAAUUAAUACAUGAGGAUCACCCAUGUAAUAAGAUCUAGGAUAUCAGCUCGUUUAGAGCUGAGAAGGAGAUCACAUGU | 42.6 | 37.2 |  | 
15 | GACGAGUGAGGAUAUGGUGAGUAGUGCCUGAGCGCUGCUCACCAGAAGGCACAUGAGGAUCACCCAUGUAUGUC |  |  | 13.5 | 17.6
16 | AGUAACUCAGAUCUUUUGAACAUGAGGAUCACCCAUGUAUUGAGAAGGAGCUGGAAGAGAGACAGCUAGGAUAUCAGAGUUGCG |  |  | 5.96 | 7.19
17 | GAGGAACAUGAGGAUCACCCAUGUGAGGAUAUGCAUAGUGAGGUAGUAGAAGUUGAAUGCAGAAGGUACACUGA |  |  | 42.2 | 32.2
18 | CCGGGCAUCGGCCCAUCUAGGCGAAGAAGGGACACGGCCAAGAUCUCACAUGAGGAUCACCCAUGUCAGGAUAUUUGGUUGGAU |  |  | 6.56 | 10.3
19 | GUAAGCGUAGGAUAUACAUGAGGAUCACCCAUGUCAGUUUUGCACUCUCGGGUGUGCUGUAGAAGGGCGUUACU |  |  | 172 | 208
20 | GCGGUACAUGAGGAUCACCCAUGUCAGGAUAUCCGCUGUUUGUCGAUUGGCAGGCGGUGGAGAAGGGACCUCGC |  |  | 97.5 | 98.5
21 | UUGGACGUCAUAGGAUAUGUAGGAUAUUCCUACAUGAGGAUCACCCAUGUUGACAUGGAAGAAGGACAGAAGGACGAUGUCCAU | 665 | 10.7 |  | 
22 | CCAUCGUGUGUGAGGAUAUGCUGGUCCUUGGAUCAGCAGAAGGCACAUGAGGAUCACCCAUGUGAAUACGGUGG |  |  | 18.6 | 29
23 | CGCGAACAGUUUAACAUGAGGAUCACCCAUGUGGACUCAUGGUAGGAUAUCGGGAAGGAGGAAACCGAGAAGGGCUGGUGAGCC | 583 | 419 |  | 
24 | AGAUGACAAAGUCAUCUCGCGCUGACAUGAGGAUCACCCAUGUAGGAUAUAUUACUCAAAGAGUAAUAGAAGGACAUGUGUCUU |  |  | 29.9 | 72.2
25 | CGGCGGAAAGGAUAUGCAUUAAUAUCCAAAUGUGGGCCACGACAUGAGGAUCACCCAUGUAGAAGGUUCAGCCG |  |  | 15.3 | 13.9
26 | CUUACGCGAGGAUAUACAUGAGGAUCACCCAUGUAACGGUGUGUAAUAUAUAUUGCGUGUAGAAGGUGUGUGGG |  |  | 87 | 101
27 | CAGGUAGACUGAGGAUAUACAAUAAAGACCUAGUCUAUCUAGGUCCCUACAUGAGGAUCACCCAUGUAGAAGGCAGUCUGCCUG |  |  | 15.9 | 20.5
28 | CGCCGACAUGAGGAUCACCCAUGUCACAUCUGGUCAGGAUAUGGUGUGGUUUGGCUAUUGCCAGAAGGGACCUCAG | 101 | 102 |  | 

Row | Sequence | apparent Kd [1] [nM] | apparent Kd [2] [nM] | apparent Kd [3] [nM] | apparent Kd [4] [nM]
29 | AGGUAAGACUUAAUUGUGCUGGUGAGAAGGCUGCUGGUUGUGGUCUACAUGAGGAUCACCCAUGUUGAGGAUAUCAUCGGUAUC |  |  | 711 | 103
30 | CGCGUAUGAGGAUAUGCAUAAAAGGGUGCACUGAGUCUGUGACAUGAGGAUCACCCAUGUAGAAGGCGUGCGCA |  |  | 26.7 | 73.2
31 | AGUCGGAGCAGAGGAUAUUACAUGAGGAUCACCCAUGUAAAUGGAAUAAGCUGGAAACAGCAAUGUAAGAAGGCUGCUCCGACA |  |  | 67.4 | 540
32 | UUGGGACUAUCAGGAUAUGGUGUAGCCUAGUAAAGGACAUGAGGAUCACCCAUGUACCAUUGGUACCAGAAGGGAUGAUCCUAC | 173 | 46 |  | 
33 | GCGUUCUUGUAGAAGGUACUUUCGACAUCUUAUAAACGCUUGACACAUGAGGAUCACCCAUGUUGUAAGGAUAUACAUGAACGC | 6.61 | 6.41 |  | 
34 | UAAUAAUAGUCAGGAUAUAGUUAUUAUAAUAUACUAGAAGGGACACAUGAGGAUCACCCAUGUUUUAUAAUUUGUAAUUUAAAU |  |  | 21.6 | 17.7
35 | GUUGUGUGAGGAUAUUCCUGGCCGUGUGGCCGGUUUGGGUGGCAGAAGGUACAUGAGGAUCACCCAUGUACGGG |  |  | 96.9 | 75.8
36 | UGUCGGAGCAGAGGAUAUUACAUGAGGAUCACCCAUGUAUGAACCAAUCGCUGGAAACAGCAAUGUAAGAAGGCUGCUCCGACA |  |  | 10.3 | 73.7
37 | AACGCGUCAGGAUAUGCCAUAAAUUACCUAAUACAACCAUAGCAGAAGGGACAUGAGGAUCACCCAUGUAAAUA |  |  | 32.1 | 25.2
38 | GGAUGACAAAGUCAUCCAAAUCGAACAUGAGGAUCACCCAUGUAGGAUAUCCUACUGAAACAGUAGGAGAAGGACAUGUGCUUU |  |  | 52.9 | 157
39 | GGAAAUCAUGUAGGAUAUGCAUGGCGAAGCUACGCAGAAGGACAUGAGGAUCACCCAUGUUCUGGCUACCGAGUUCGGUGGCAA |  |  | 22.5 | 104
40 | CAUUAAUUGAUUAUUGUAUUUAUACAGGAUAUGUAACAUGAGGAUCACCCAUGUAUACAUGGGAAACAGAAGGGUAUUUAAAGA |  |  | 34.7 | 25.3
41 | UUGAAUUGAAACAUGAGGAUCACCCAUGUGUCAUAAUUGACAUAGGAUAUGUUUAUACUUUUAAAAUAGAAGGAUGACGAUACU | 13.8 | 11.8 |  | 
42 | UCUUAUUGCAAGGAUAUGCUAUUUAUUUUUUUUGCAGAAGGUGCAACAUGAGGAUCACCCAUGUUUCCGGGCAU |  |  | 19.2 | 42.7
43 | GGCUCAGUGACAUGAGGAUCACCCAUGUGGCUCAUUCAACGCAGAAGGCACAAGGGAACACCUCGUGAGGAUAUGCAAGUAGAC | 367 | 36.7 |  | 
44 | CGAUAUUAUAGAGGAUAUGUUUAACAUGAGGAUCACCCAUGUGAGGUGGAAUUAAUGUAUUACUUACAGAAGGCUAUACAAUCG |  |  | 316 | 432
45 | CAGCACUAUCGAGAGGAUAUGCGGUGAUGGACAUGAGGAUCACCCAUGUUAGCGGUAGCAUCACGGCAGAAGGCUCUGCUGCUGC | 28.8 | 19.9 |  | 
46 | GGUCGUUGAGGAUAUACGAACAUGUCGCCAGAUGUCAUGGUACAUGAGGAUCACCCAUGUAGAAGGUGGUGGUC |  |  | 75 | 25.7
47 | UAUUAUGUCAGAGGAUAUAUAAAUAAAUUUAUAACAUGAGGAUCACCCAUGUACUUUAGUAUGAGGUAGAAGGUUGAUAAGAUA | 45.4 | 26.8 |  | 
48 | AAAAUGUGAGGAUAUGCGAAGGCGUCUGAUAGACGAGGCUAGCAGAAGGCACAUGAGGAUCACCCAUGUCCAAA |  |  | 40.3 | 60.3
49 | AAAUAAGUUGCAGGAUAUUAUUUUUAAUAAAUAUAAGAAGGGCAACAAACCUCACAUGAGGAUCACCCAUGUACCCAUGUAUCU |  |  | 64.3 | 35.6
50 | UUUAUAUAGUAAGGAUAUGUAUUAUGUUUAUCAACAGAAGGUACUGACAUGAGGAUCACCCAUGUUUUAGUGUGGGCAUGUAGU |  |  | 218 | 301
51 | GGAUCGAAAGUGAGGAUAUACCACUGGAUACAGUGGUAGAAGGCACAUGAGGAUCACCCAUGUCCUUACGAUCC |  |  | 20.8 | 117
52 | UAGUUAUUCACAGGAUAUCGCCUCUUAUUACAUGAGGAUCACCCAUGUUUAGUUAGUUACAUGUUCGAGAAGGGUGUAGUUGUU |  |  | 554 | 819
53 | AACAUGGUACAGAAGGGCAAUUUAUUUAUUUAUUAUUUAGAACAGCAUUGCAGGAUAUGUUUAACAUGAGGAUCACCCAUGUAC | 84.4 | 15.8 |  | 
54 | GACGGUGAUGUAGGAUAUACGCUGGAAUACAGCGUAGAAGGACAUGAGGAUCACCCAUGUAAAGUGUCUCCAAAUAACACCGUC |  |  | 31.5 | 90.8
55 | AUUUGACACGUAGGAUAUCGCUUAAAUUUAACACGAGAAGGACGAACAUGAGGAUCACCCAUGUAUCAUGGUGUAGAUAAUUUG |  |  | 54.5 | 216
